Experimental findings from ChEMBL document CHEMBL1134719, “Design, synthesis and stability of N-acyloxymethyl- and N-aminocarbonyloxymethyl-2-azetidinones as human leukocyte elastase inhibitors” (Bioorg Med Chem Lett, 2001) are described below.

Series [1] in a line: Half-life in pH 7.4 phosphate buffer at 37 degree C. It counts as ADME.
The target in series [2] is T1, Neutrophil elastase (Homo sapiens) (UniProt P08246).
T1 sequence (whole entry): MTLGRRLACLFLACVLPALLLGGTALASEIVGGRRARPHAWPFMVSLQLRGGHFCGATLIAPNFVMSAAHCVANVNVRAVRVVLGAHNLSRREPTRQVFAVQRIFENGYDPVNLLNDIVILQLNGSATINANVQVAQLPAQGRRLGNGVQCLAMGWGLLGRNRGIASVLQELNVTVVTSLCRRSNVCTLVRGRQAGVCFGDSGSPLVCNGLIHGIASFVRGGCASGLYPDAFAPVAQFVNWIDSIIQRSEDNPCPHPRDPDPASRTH
Kind of series: (§1) Second-order rate constant for the inhibition of human leukocyte elastase. The method in brief: (§2)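 Pre-incubation (Kitz–Wilson) kinetics at 25 °C. Enzyme and inhibitor were incubated, and aliquots were withdrawn at several time intervals into a cuvette holding substrate in HEPES buffer. After 30 s, the absorbance change was followed for 60 s.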

Series [3] concerns the target T2, Chymotrypsin-like elastase family member 2A (Sus scrofa) (UniProt P08419).
T2 sequence (whole entry): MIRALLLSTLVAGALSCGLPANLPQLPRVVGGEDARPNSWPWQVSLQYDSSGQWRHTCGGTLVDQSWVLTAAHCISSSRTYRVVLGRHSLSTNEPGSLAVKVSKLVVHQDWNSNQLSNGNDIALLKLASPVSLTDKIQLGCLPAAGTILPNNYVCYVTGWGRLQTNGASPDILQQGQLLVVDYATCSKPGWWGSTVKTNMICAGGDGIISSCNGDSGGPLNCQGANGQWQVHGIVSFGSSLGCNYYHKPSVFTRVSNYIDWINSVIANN
Put plainly: Second-order rate constant for the inhibition of PPE (pancreatic porcine elastase); NI=no inhibition. An outline of the steps: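 Porcine pancreatic elastase was assayed at 25 °C with an inhibitor-to-enzyme ratio [I]/[E] of 200, giving the second-order constant k_obs/[I].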

For series [4], the target named is T1, Neutrophil elastase (Homo sapiens). Kind of series: Second-order rate constant for the inhibition of human leukocyte elastase;NI=no inhibition. The method in brief: as §2
For a further series, the target named is T3, Neutrophil elastase (Homo sapiens, UniProt P08246).
T3 sequence (P08246 whole entry): T1 sequence (whole entry)
The description is as §1. The method in brief:
as §2

Series [5] deals with T1, Neutrophil elastase (Homo sapiens). Put plainly: Second-order rate constant for the inhibition of HLE (human leukocyte elastase). An outline of the steps: as §2

Calls of active or inactive are those of the source. The calls are words filed in the database; no cut-off is given here. A value given as a limit tells only on which side of the number the result lay.

Usually half-life stands for the time in which the quantity being followed falls by half. Low readings indicate fast loss, high ones slow loss. Compound `CCC1(CC)C(=O)N(COC(=O)c2ccccc2)C1Sc1nc2ccccc2o1` (centres undefined) had a half-life in series [1] of 13.2 days. In series [2], this compound displayed a second-order inhibition rate constant of 52.8 M⁻¹ s⁻¹. The “k obs / 1” value in series [3] was “inactive”.
With `O=C1CCN1CO`, the “k obs / 1” value in series [4] was “inactive”.
By IC50 is commonly meant the concentration that inhibits the measured activity by half. Higher therefore signals lower potency. The compound `CO[C@H]1C(=O)N2C(C(=O)O)=C(CF)CS(=O)(=O)C12` (some centres undefined) had a half-life in series [1] of 0.792 days. In addition, the IC50 at Neutrophil elastase came to 110 µM.
Compound `CO[C@H]1C(=O)N2C(C(=O)O)=C(COC(C)=O)CS(=O)(=O)C12` (some centres undefined) yielded a second-order inhibition rate constant in series [2] of 19000 M⁻¹ s⁻¹.
As to `CCC1(CC)C(=O)N(COC(=O)Nc2ccc(C)cc2)C1S(=O)(=O)c1ccccc1` (centres undefined), in series [2], the second-order inhibition rate constant worked out at 60.9 M⁻¹ s⁻¹. For the same compound, the “k obs / 1” value in series [3] was “inactive”.
Taken in the same sequence, the figures for `O=C(OCN1C(=O)CC1Sc1nc2ccccc2o1)c1ccccc1` (centres undefined) were 43.2 M⁻¹ s⁻¹ and “inactive”.
In series [1], `O=C(OCN1C(=O)CC1S(=O)(=O)c1ccccc1)c1ccccc1` (centres undefined) showed a half-life of 40.8 days. Further, in series [2], the second-order inhibition rate constant stood at 18.7 M⁻¹ s⁻¹. Moreover, the “k obs / 1” value in series [3] was “inactive”.
`O=C(OCN1C(=O)CC1Sc1ccccc1)c1ccccc1` (centres undefined): the “k obs / 1” value in series [4] is “inactive”.
With `CCC1(CC)C(=O)N(COC(=O)Nc2ccccc2)C1S(=O)(=O)c1ccccc1` (centres undefined), in series [2], the second-order inhibition rate constant worked out at 41.9 M⁻¹ s⁻¹. Further, the “k obs / 1” value in series [3] was “inactive”.
Regarding `CCC1(CC)C(=O)N(COC(=O)c2ccccc2)C1Sc1ccccc1` (centres undefined), the second-order inhibition rate constant in series [2] turned out to be 2.2 M⁻¹ s⁻¹.
Turning to `O=C(OCN1CCC1=O)c1ccccc1`, the half-life in series [1] is 0.0542 days. The compound also came in with a k obs / 1 in series [5] of 35.5 M⁻¹ s⁻¹. For the same compound, in series [3], the “k obs / 1” value is “inactive”.
With `CCC1(CC)C(=O)N(COC(=O)Nc2ccc(OC)cc2)C1S(=O)(=O)c1ccccc1` (centres undefined), the half-life in series [1] is > 208 days. Moreover, in series [2], the second-order inhibition rate constant stood at 100 M⁻¹ s⁻¹. Besides, in series [3], the “k obs / 1” value is “inactive”.
In the case of `CCC1(CC)C(=O)N(COC(=O)NS(=O)(=O)c2ccc(C)cc2)C1S(=O)(=O)c1ccccc1` (centres undefined), in series [2], the second-order inhibition rate constant stood at 32.3 M⁻¹ s⁻¹.
In the case of `CCC1(CC)C(=O)N(CO)C1S(=O)(=O)c1ccccc1` (centres undefined), the “k obs / 1” value in series [4] was “inactive”.
`CCC1(CC)C(=O)N(COC(=O)c2ccccc2)C1S(=O)(=O)c1ccccc1` (centres undefined) had a half-life in series [1] of 125 days. Besides, the second-order inhibition rate constant in series [2] amounted to 67.5 M⁻¹ s⁻¹. Further, the “k obs / 1” value in series [3] is “inactive”.
